Experimental data as given in ChEMBL document CHEMBL1127795, “Small-molecule immunostimulants. Synthesis and activity of 7,8-disubstituted guanosines and structurally related compounds” (1994).
pEC50: −log10 of the molar value. Several values for one entry are separate records, joined by “and”; a condition that tells them apart may be missing. Equal entries are not always repeated.

What was measured:
[1] = organism: Mus musculus; assay: Tested to augment the antibody response of B cells to sheep red blood cell (SRBC) challenge (adjuvanticity); Neg indicates a response lower than vehicle control; format: functional, cell-based
Summary of the method: (§1)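 CBA/CaJ spleen cells depleted of T cells with anti-T cell monoclonal antibody (1:1000, 30 min, 4 °C) then complement (37 °C, 45 min). Cultured ± 0.1% SRBC antigen in serum-containing medium with compound from zero to 10⁻³ M for 4 d. Plaque-forming cells counted in agarose with guinea pig complement. ED50 and maximal response relative to a concurrent standard.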

[2] = organism: Mus musculus; assay: Percent of maximum response was tested to augment the antibody response of B cells to sheep red blood cell challenge; format: functional; summary of the method: as §1
[3] = organism: Mus musculus; assay: Effective dose for its ability to act as B-cell mitogens (mitogenicity); Neg indicates a response lower than vehicle control; format: functional
Summary of the method: (§2)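 CBA/CaJ mouse spleen cells (1 × 10⁵/0.2 mL) exposed to graded compound concentrations, dissolved in water or DMSO and diluted in medium, for 24 h. [³H]thymidine then added for a further 24 h; incorporation by scintillation counting. ED50 and maximal response expressed relative to a concurrently run standard (loxoribine in most cases).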

[4] = organism: Mus musculus; assay: Percent of maximum response was tested for its ability to act as B-cell mitogens (mitogenicity); format: functional; summary of the method: as §2
[5] = organism: Mus musculus; assay: Augment antibody response of B cells to sheep red blood cell (SRBC) challenge (adjuvanticity); format: functional; conditions: read-out: ED50 (the source's name); summary of the method: as §1
[6] = organism: Mus musculus; assay: Ability to act as B-cell mitogens; format: functional; conditions: read-out: ED50 (the source's name); summary of the method: as §2
[7] = tested on: YAC-1; assay: Stimulation of natural killer (NK) response in Yac-1 cell line (mouse, lymphoma); format: functional; conditions: read-out: ED50 (the source's name)
[8] = tested on: YAC-1; assay: Percent of maximum response was tested for its ability to stimulate the natural killer response in murine in vitro cell assays; format: functional, Mus musculus
[9] = organism: Mus musculus; assay: Effective dose was tested for its ability to act as B-cell mitogens (mitogenicity); format: functional; conditions: read-out: ED50 (the source's name); summary of the method: as §2
[10] = tested on: YAC-1; assay: Stimulation of natural killer (NK) response in Yac-1 cell line (mouse, lymphoma); Neg indicates a response lower than vehicle control; format: functional, cell-based
[11] = tested on: Mus musculus; assay: In vivo natural killer cell response in splenocytes of mice injected with 2 mg subcutaneous dose. % lysis of YAC-1 cells at effector: target ratio of 100:1; format: functional
Summary of the method: (§3)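 Mice dosed subcutaneously with 2 mg compound, with sesame oil as the vehicle control. Splenocytes were harvested 48 h after dosing and assayed in a 4-h ⁵¹Cr-release test against 5 × 10⁴ labelled YAC-1 cells at four effector:target ratios. Results are mean % lysis ± one standard deviation, 3–5 mice per group.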

[12] = tested on: Mus musculus; assay: In vivo natural killer cell response in splenocytes of mice injected with 2 mg subcutaneous dose. % lysis of YAC-1 cells at effector: target ratio of 200:1; format: functional; summary of the method: as §3
[13] = tested on: Mus musculus; assay: In vivo natural killer cell response in splenocytes of mice injected with 2 mg subcutaneous dose. % lysis of YAC-1 cells at effector: target ratio of 50:1; format: functional; summary of the method: as §3

pEC50 [6] | pEC50 [9] | SMILES | ED50 [1] | Max response [2] | ED50 [3] | Max response [4] | pEC50 [5] | pEC50 [7] | Max response [8] | ED50 [10] | Ratio [11] | Ratio [12] | Ratio [13]
 |  | C=CCn1c(=O)n(CCc2ccc(OC)c(OC)c2)c2nc(N)nc(O)c21 | Negative | 0% |  |  |  |  |  |  |  |  | 
 |  | C=CCn1c(=O)n(C2CCC(CO)C2)c2nc(N)nc(O)c21 (centres undefined) |  | 26% | Negative | 0% | 3.65 |  |  |  |  |  | 
4.43 |  | C=CCn1c(=O)n([C@@H](CO)OC(CO)CO)c2nc(N)nc(O)c21 | Negative | 0% |  | 6% |  |  |  |  |  |  | 
 |  | C=CCn1c(=O)n([C@@H]2O[C@H](CO)[C@H]3OC(C)(CCC(=O)OCC)O[C@H]32)c2nc(N)nc(O)c21 (some centres undefined) |  | 44% | Negative | 0% | 3.86 | 3.82 | 19% |  |  |  | 
 | 3.87 | C=CCn1c(=O)n(C2C[C@H](O)C(CO)O2)c2nc(N)nc(O)c21 (some centres undefined) |  | 99% |  | 131% | 4.52 | 4.00 | 75% |  |  |  | 
 |  | CCCCCCCCCCn1c(=O)n(C2OC(CO)[C@@H](O)[C@H]2O)c2nc(N)nc(O)c21 (some centres undefined) | Negative | 0% | Negative | 0% |  |  |  |  |  |  | 
 |  | C=CCn1c(=O)n(C2OC(CO[Si](c3ccccc3)(c3ccccc3)C(C)(C)C)[C@@H](O)[C@H]2O)c2nc(N)nc(O)c21 (some centres undefined) |  | 33% |  |  | 4.74 |  | 15% | Negative |  |  | 
 |  | Cc1nc2nc3c(c(O)n2n1)n(CCN1CCCCC1)c(=O)n3C1OC(CO)[C@@H](O)[C@H]1O (some centres undefined) | Negative | 1% | Negative | 0.1% |  |  | 0% | Negative |  |  | 
 |  | C=CCn1c(=S)n(C2OC(COC(=O)c3ccccc3)[C@H]3OC(C)(C)O[C@@H]23)c2nc(N)nc(O)c21 (some centres undefined) |  | 77% | Negative | 0% | 4.33 |  |  |  |  |  | 
4.10 |  | CCCn1c(=O)n(C2CCC(COC(C)=O)O2)c2nc(NC(C)=O)nc(O)c21 (centres undefined) |  | 100% |  | 11% | 3.81 |  | 0% | Negative |  |  | 
 |  | N#Cc1ccc(Cn2c(=O)n(C3OC(CO)[C@@H](O)[C@H]3O)c3nc(N)nc(O)c32)cc1 (some centres undefined) |  | 50% |  |  | 4.82 |  | 0% | Negative |  |  | 
 |  | Nc1nc(O)c2nc3n(c2n1)COCCO3 | Negative | 0% |  |  |  |  | 6% | Negative |  |  | 
 |  | C=CCn1c(=O)n([C@@H]2O[C@H](CO)[C@H]3OC(C)(CCC(=O)O)O[C@H]32)c2nc(N)nc(O)c21 (some centres undefined) |  |  |  |  |  |  | 0% | Negative |  |  | 
 |  | Cn1c(=O)n2c3c1c(=O)nc(N)n3CC1OC2[C@H](O)C1O (single isomer, unassigned) | Negative | 9% | Negative | 0% |  |  | 6% | Negative |  |  | 
 |  | N#Cc1cccc(Cn2c(=O)n(C3OC(CO)[C@@H](O)[C@H]3O)c3nc(N)nc(O)c32)c1 (some centres undefined) |  | 16% |  |  | 5.52 |  | 11% | Negative |  |  | 
 |  | C=CCn1c(=O)n(C2OC(CO[Si](C)(C)C(C)(C)C)[C@@H](O)[C@H]2O)c2nc(N)nc(O)c21 (some centres undefined) |  | 5% |  |  | 6.00 |  | 6% | Negative |  |  | 

SMILES | pEC50 [6] | pEC50 [9] | ED50 [1] | Max response [2] | ED50 [3] | Max response [4] | pEC50 [5] | pEC50 [7] | Max response [8] | ED50 [10] | Ratio [11] | Ratio [12] | Ratio [13]
Nc1nc(O)c2c(n1)n(C1OC(CO)[C@@H](O)[C@H]1O)c(=O)n2Cc1ccc([N+](=O)[O-])cc1 (some centres undefined) | 4.30 |  |  | 147% |  | 16% | 4.40 | 4.32 | 50% |  | 20.7 | 27.4 and 9.9 | 15.8
